Assays:
Leishmania major [1] = assay: Antileishmanial activity against Leishmania major IR-173 amastigote assessed as inhibition of parasite growth incubated for 72 hrs by resazurin staining based analysis; details: IR-173, 72 h
[2] = Selectivity index, ratio of IC50 for cytotoxicity against African green monkey Vero cells assessed as inhibition of cell growth to IC50 for antitrypanosomal activity against Trypanosoma cruzi trypomastigotes assessed as parasite growth inhibition; type: toxicity, cell-based; details: read-out: Ratio IC50
Trypanosoma cruzi [3] = assay: Antitrypanosomal activity against bloodstream Trypanosoma cruzi trypomastigotes infected in African green monkey Vero cells assessed as parasite growth inhibition incubated for 48 hrs by resazurin assay
[4] = Selectivity index, ratio of IC50 for cytotoxicity against African green monkey Vero cells assessed as inhibition of cell growth to IC50 for antitrypanosomal activity against Trypanosoma cruzi epimastigotes assessed as parasite growth inhibition; type: toxicity, cell-based; details: read-out: Ratio IC50
THP-1 = assay: cells; type: functional, cell-based; details: Homo sapiens, THP-1, 72 h
Trypanosoma cruzi [5] = assay: Antitrypanosomal activity against Trypanosoma cruzi epimastigotes assessed as parasite growth inhibition incubated for 48 hrs by resazurin staining based analysis; type: functional, organism-based
Leishmania donovani [6] = assay: Selectivity index, ratio of IC50 for antileishmanial activity against Leishmania donovani MHOM/IN/95/9515 promastigotes assessed as inhibition of parasite growth to IC50 for antileishmanial activity against Leishmania donovani MHOM/IN/95/9515 amastigote assessed as inhibition of parasite growth; type: functional
[7] = Selectivity index, ratio of IC50 for cytotoxicity against human THP-1 cells assessed as inhibition of cell growth to IC50 for antitrypanosomal activity against Trypanosoma cruzi trypomastigotes assessed as parasite growth inhibition; type: functional
in vitro [8] = details: monkey, Vero cells
Leishmania donovani [9] = assay: Antileishmanial activity against Leishmania donovani MHOM/IN/95/9515 amastigote assessed as inhibition of parasite growth incubated for 72 hrs by resazurin staining based analysis; details: MHOM/IN/95/9515, 72 h
[10] = Selectivity index, ratio of IC50 for cytotoxicity against human THP-1 cells assessed as inhibition of cell growth to IC50 for antileishmanial activity against Leishmania donovani MHOM/IN/95/9515 amastigote assessed as inhibition of parasite growth; type: functional
Trypanosoma cruzi [11] = assay: Selectivity index, ratio of IC50 for antitrypanosomal activity against Trypanosoma cruzi epimastigote assessed as parasite growth inhibition to IC50 for antitrypanosomal activity against Trypanosoma cruzi trypomastigotes assessed as parasite growth inhibition; type: functional
in vitro [12] = details: monkey, Vero cells; remark: listed apart in the source
Leishmania donovani [13] = assay: Antileishmanial activity against Leishmania donovani MHOM/IN/95/9515 promastigotes assessed as inhibition of parasite growth incubated for 48 hrs by resazurin staining based analysis; type: functional, organism-based; details: MHOM/IN/95/9515, 48 h
in vitro [14] = details: monkey, Vero cells; remark: listed apart in the source
Leishmania major [15] = assay: Antileishmanial activity against Leishmania major IR-173 promastigotes assessed as inhibition of parasite growth incubated for 48 hrs by resazurin staining based analysis; type: functional, organism-based; details: IR-173, 48 h
Procedure, shortened: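 Logarithmic-phase promastigotes (1.25 × 10^6 cells per mL) grown in supplemented M199 with 10% FBS, pH 7.3–7.4, 26 °C. […] 48 h at 26 °C, then resazurin 24 h in the dark. Absorbance 570 minus 600 nm. IC50 by non-linear regression, mean ± SD of three biological replicates.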

in vitro [16] = details: monkey, Vero cells; remark: listed apart in the source
Leishmania major [17] = assay: Selectivity index, ratio of IC50 for antileishmanial activity against Leishmania major IR-173 promastigotes assessed as inhibition of parasite growth to IC50 for antileishmanial activity against Leishmania major IR-173 amastigote assessed as inhibition of parasite growth; type: functional

| Structure (SMILES) | IC50 (Leishmania major [1]) [µM] | selectivity ratio [2] | IC50 (Trypanosoma cruzi [3]) [µM] | selectivity ratio [4] | IC50 (THP-1) [µM] | IC50 (Trypanosoma cruzi [5]) [µM] | Ratio IC50 (Leishmania donovani [6]) | Ratio IC50 [7] | selectivity ratio (in vitro [8]) | IC50 (Leishmania donovani [9]) [µM] | Ratio IC50 [10] | Ratio IC50 (Trypanosoma cruzi [11]) | selectivity ratio (in vitro [12]) | IC50 (Leishmania donovani [13]) [µM] | selectivity ratio (in vitro [14]) | IC50 (Leishmania major [15]) [µM] | selectivity ratio (in vitro [16]) | Ratio IC50 (Leishmania major [17]) |
| --- | --- | --- | --- | --- | --- | --- | --- | --- | --- | --- | --- | --- | --- | --- | --- | --- | --- | --- |
| O=[N+]([O-])c1ccc(/C=N/N=C/c2ccccc2)s1 | > 10 | 17 | 2.5 | 5 | > 100 | 9.21 | 0.13 | 40 | 29 | 7.26 | 14 | 3.68 | 45 | 0.93 | 6 | 1.43 | – | – |
| Cc1ccc(/C=N/N=C/c2ccc([N+](=O)[O-])o2)cc1 | > 10 | 25 | 4.04 | 27 | > 100 | 3.69 | – | 25 | 238 | > 10 | – | 0.91 | 132 | 0.76 | – | 0.42 | – | – |
| COc1ccc(/C=N/N=C/c2ccc([N+](=O)[O-])o2)cc1 | > 10 | 8 | 6.14 | 10 | > 100 | 4.92 | 0.51 | 16 | 57 | 2.28 | 44 | 0.8 | 44 | 1.16 | 22 | 0.89 | – | – |
| O=[N+]([O-])c1ccc(/C=N/N=C/c2ccc(O)cc2)s1 | > 10 | 11 | 3.04 | – | 22.9 | > 10 | 4.88 | 8 | 15 | 0.34 | 67 | – | 20 | 1.66 | 97 | 2.22 | – | – |
| O=C(Cn1ccnc1[N+](=O)[O-])NCc1ccccc1 [BENZNIDAZOLE] | – | 21 | 4.79 | – | > 100 | – | – | 21 | – | – | – | – | – | – | – | – | – | – |
| O=[N+]([O-])c1ccc(/C=N/N=C/c2ccc(F)cc2)s1 | > 10 | 15 | 6.56 | – | > 100 | > 10 | – | 15 | 26 | > 10 | – | – | 50 | 2 | – | 3.79 | – | – |
| O=[N+]([O-])c1ccc(/C=N/N=C/c2ccccc2)o1 | > 10 | 7 | 2.31 | 2 | > 100 | 7.66 | – | 42 | 14 | > 10 | – | 3.32 | 11 | 1.45 | – | 1.19 | – | – |
| O=[N+]([O-])c1ccc(/C=N/N=C/c2ccc(OCc3ccccc3)cc2)s1 | > 10 | – | – | – | > 100 | – | – | – | 23 | – | – | – | – | – | – | 4.39 | – | – |
| O=[N+]([O-])c1ccc(/C=N/N=C/c2ccc(O)cc2)o1 | > 10 | 11 | 1.74 | 3 | 46.2 | 7.3 | 0.38 | 27 | 29 | 2.7 | 17 | 4.2 | 18 | 1.02 | 7 | 0.64 | – | – |
| O=[N+]([O-])c1ccc(/C=N/N=C/c2ccc(OCc3ccccc3)cc2)o1 | > 10 | – | > 10 | 1 | > 100 | 95.2 | 6.44 | – | 222 | 0.25 | 400 | – | 62 | 1.61 | 400 | 0.45 | – | – |
| O=[N+]([O-])c1ccc(/C=N/N=C/c2ccc(Br)cc2)o1 | 0.63 | – | > 10 | 2 | > 100 | 46.1 | 0.56 | – | 133 | 6.41 | 16 | – | 28 | 3.56 | 16 | 0.75 | 159 | 1.19 |
| O=Cc1ccc([N+](=O)[O-])o1 | 5.6 | – | > 10 | – | 80.9 | > 10 | – | – | 2 | 2.68 | 30 | – | – | > 10 | – | 7.94 | 3 | 1.42 |
| NC(=O)N/N=C/c1ccc([N+](=O)[O-])o1 [NITROFURAZONE] | > 10 | 45 | 2.23 | 13 | > 100 | 7.83 | 1.09 | 45 | 54 | 1.69 | – | 3.5 | 54 | 1.85 | 59 | 1.85 | – | – |
| O=[N+]([O-])c1ccc(/C=N/N=C/c2ccc(Cl)cc2)o1 | 2.47 | 33 | 3.05 | 41 | > 100 | 2.41 | – | 33 | 238 | > 10 | – | 0.79 | 149 | 0.67 | – | 0.42 | 40 | 0.17 |
| O=[N+]([O-])c1ccc(/C=N/N=C/c2ccc(F)cc2)o1 | 3.69 | 24 | 1.95 | 13 | 63.4 | 3.56 | – | 51 | 65 | > 10 | – | 1.83 | 40 | 1.18 | – | 0.73 | 13 | 0.2 |
| O=C1OCCN1/N=C/c1ccc([N+](=O)[O-])o1 [FURAZOLIDONE] | 5.61 | – | – | – | – | – | – | – | – | 2.7 | – | – | – | 0.28 | – | 0.34 | – | – |
| O=[N+]([O-])c1ccc(/C=N/N=C/c2ccco2)cc1 | > 10 | – | > 10 | – | – | > 10 | – | – | – | > 10 | – | – | – | > 10 | – | > 10 | – | – |
| C(=N\N=C\c1ccco1)/c1ccc(OCc2ccccc2)cc1 | > 10 | – | > 10 | – | – | > 10 | – | – | – | > 10 | – | – | – | > 10 | – | > 10 | – | – |
| O=[N+]([O-])c1ccc(/C=N/N=C/c2ccc([N+](=O)[O-])o2)cc1 | 7.9 | 15 | 0.78 | 4 | 16.8 | 2.63 | 1.32 | 21 | 17 | 0.53 | 32 | 3.37 | 17 | 0.7 | 22 | 0.7 | 1 | 0.09 |
| O=Cc1ccc([N+](=O)[O-])s1 | > 10 | 8 | 1.62 | – | 26.7 | > 10 | – | 16 | 3 | > 10 | – | – | 2 | 5.07 | – | 3.75 | – | – |
